Drawing on ChEMBL document CHEMBL2157988, “Isolation, characterization and cytotoxic activity of benzophenone glucopyranosides from Mahkota Dewa (Phaleria macrocarpa (Scheff.) Boerl)” (Bioorg Med Chem Lett, 2012), this text covers IC50 and Activity for 18 molecules.

What all share (type): functional, cell-based
A short description of assay [1]: Cytotoxicity against human EC9706 cells after 72 hrs by SRB assay. Particulars: EC9706, 72 h. A digest of the protocol:
(§1)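 Cells in DMEM with 10% FBS and 1% penicillin/streptomycin; log-phase cells trypsinized and seeded at 5000 cells/well. DMSO stocks diluted 1000-fold in medium (<0.1% DMSO); final 100 down to 1.5625 μM in twofold steps, 72 h. Fixed with 50% TCA, stained 0.4% SRB, solubilized in 10 mM Tris base pH 10.5, OD 515 nm; IC50 calculated.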
For orientation: In SRB staining, fixed cells bind dye roughly in proportion to their protein.

The subject of assay [2] is MGC-803. Kind of assay: Cytotoxicity against human MGC803 cells after 72 hrs by SRB assay. The following applies: MGC-803, 72 h. An outline of the steps: as §1
Assay [3] has as its system PC-3. Briefly: Cytotoxicity against human PC3 cells after 72 hrs by SRB assay. The following applies: PC-3, 72 h. An outline of the steps:
as §1

Assay [4] in a line: Cytotoxicity against human EC109 cells after 72 hrs by SRB assay. The following applies: ECa-109, 72 h. A digest of the protocol: as §1
For assay [5], the system named is MGC-803. Briefly: Cytotoxicity against human L-NAC-pretreated MGC803 cells incubated 2 hr post-L-NAC addition measured after 72 hrs by SRB assay. A digest of the protocol:
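MGC-803 cells in DMEM/10% FBS, seeded 5000 cells/well, preincubated with or without 5 mM L-NAC (ROS scavenger) for 2 h before compound addition. Compound final 100 to 1.5625 μM (twofold series, <0.1% DMSO), 72 h. SRB readout after TCA fixation, OD 515 nm; IC50 (50% cell death) calculated.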

Active and inactive are the calls of the source. The calls are words filed in the database; no cut-off is given here. Some results are limits rather than exact numbers.

By IC50 is commonly meant the concentration that gives 50% inhibition. A higher IC50 goes with weaker potency. As for `COc1cc(OCCCBr)c(C(=O)c2ccc(OCc3ccccc3)cc2)c(OCc2ccccc2)c1`, the IC50 in assay [1], in assay [2], in assay [3] and in assay [4] was greater than 100 µM throughout.
On to `CCCC(=O)OC[C@H]1O[C@@H](Oc2cc(OC)cc(OC(=O)CCC)c2C(=O)c2ccc(OC(=O)CCC)cc2)[C@H](OC(=O)CCC)[C@@H](OC(=O)CCC)[C@@H]1OC(=O)CCC`, for which the IC50 in assay [1], in assay [2], in assay [3] and in assay [4] was greater than 100 µM throughout.
`C=CCOc1ccc(C(=O)c2c(OCC=C)cc(OC)cc2O[C@@H]2O[C@H](CO)[C@@H](O)[C@H](O)[C@H]2O)cc1`: the IC50 in assay [1], in assay [2], in assay [3] and in assay [4] was greater than 100 µM throughout.
As for `COc1cc(OC(=O)c2ccccc2)c(C(=O)c2ccc(OC(=O)c3ccccc3)cc2)c(O[C@@H]2O[C@H](COC(=O)c3ccccc3)[C@@H](OC(=O)c3ccccc3)[C@H](OC(=O)c3ccccc3)[C@H]2OC(=O)c2ccccc2)c1`, the IC50 in assay [1], in assay [2], in assay [3] and in assay [4] was greater than 100 µM in each case.
On to `COc1cc(O)c(C(=O)c2ccc(OCc3ccccc3)cc2)c(OCc2ccccc2)c1`, for which the IC50 in assay [1], in assay [2], in assay [3] and in assay [4] was greater than 100 µM each time.
`COc1cc(O)c(C(=O)c2ccc(O)cc2)c(O[C@@H]2O[C@H](CO)[C@@H](O)[C@H](O)[C@H]2O)c1` [MAHKOSIDE A]: the IC50 in assay [1], in assay [2], in assay [3] and in assay [4] was greater than 100 µM throughout.
As to `COc1cc(OC)c(C(=O)c2ccc(O)cc2)c(O[C@@H]2O[C@H](CO)[C@@H](O)[C@H](O)[C@H]2O)c1`, the IC50 in assay [1], in assay [2], in assay [3] and in assay [4] was greater than 100 µM throughout.
As to `COc1cc(OC(C)=O)c(C(=O)c2ccc(OC(C)=O)cc2)c(O[C@@H]2O[C@H](COC(C)=O)[C@@H](OC(C)=O)[C@H](OC(C)=O)[C@H]2OC(C)=O)c1`, the IC50 in assay [1] turned out to be 86.1 µM; in assay [2], 47.3 µM; in assay [3], 34.1 µM; in assay [4], 50.7 µM.
The matching figures for `COc1ccc(COc2ccc(C(=O)c3c(OCc4ccc(OC)cc4)cc(OC)cc3O[C@@H]3O[C@H](CO)[C@@H](O)[C@H](O)[C@H]3O)cc2)cc1`: 20.5 µM, 28.2 µM, 11.7 µM and 17.1 µM.
Taken in the same sequence, the figures for `CCOc1ccc(C(=O)c2c(OCC)cc(OC)cc2O[C@@H]2O[C@H](CO)[C@@H](O)[C@H](O)[C@H]2O)cc1` were greater than 100 µM, greater than 100 µM, greater than 100 µM and greater than 100 µM.
Taken in the same sequence, the figures for `COc1cccc(COc2ccc(C(=O)c3c(OCc4cccc(OC)c4)cc(OC)cc3O[C@@H]3O[C@H](CO)[C@@H](O)[C@H](O)[C@H]3O)cc2)c1` were 20.9 µM, 18.4 µM, 6.92 µM and 12.3 µM.
As for `COc1cc(OC(=O)c2ccc(Cl)cc2)c(C(=O)c2ccc(OC(=O)c3ccc(Cl)cc3)cc2)c(O[C@@H]2O[C@H](COC(=O)c3ccc(Cl)cc3)[C@@H](OC(=O)c3ccc(Cl)cc3)[C@H](OC(=O)c3ccc(Cl)cc3)[C@H]2OC(=O)c2ccc(Cl)cc2)c1`, the IC50 in assay [1], in assay [2], in assay [3] and in assay [4] was greater than 100 µM throughout.
`CCCCOc1ccc(C(=O)c2c(OCCCC)cc(OC)cc2O[C@@H]2O[C@H](CO)[C@@H](O)[C@H](O)[C@H]2O)cc1`: the IC50 turned out to be 41.8 µM in assay [1], 49.2 µM in assay [2], 32 µM in assay [3] and 29 µM in assay [4].
Taken in the same sequence, the figures for `COc1cc(OCC2CO2)c(C(=O)c2ccc(OCC3CO3)cc2)c(O[C@@H]2O[C@H](CO)[C@@H](O)[C@H](O)[C@H]2O)c1` (stereo partly drawn) were greater than 100 µM, greater than 100 µM, greater than 100 µM and greater than 100 µM.
The matching figures for `COc1cc(OCCCBr)c(C(=O)c2ccc(OCCCBr)cc2)c(O[C@@H]2O[C@H](CO)[C@@H](O)[C@H](O)[C@H]2O)c1`: 31.3 µM, 53.8 µM, 40 µM and 23.1 µM.
Taken in the same sequence, the figures for `COc1cc(OCc2ccccc2)c(C(=O)c2ccc(OCc3ccccc3)cc2)c(O[C@@H]2O[C@H](CO)[C@@H](O)[C@H](O)[C@H]2O)c1` were 41.1 µM, 44.3 µM, 28.9 µM and 22.7 µM.
In the case of `COc1cc(OCCCN2CCCCC2)c(C(=O)c2ccc(OCc3ccccc3)cc2)c(OCc2ccccc2)c1`, the outcome in assay [5] was Active. Besides, the IC50 in assay [1] was 4.97 µM; in assay [2] it was 3.12 µM; in assay [3] it was 3.47 µM; in assay [4] it was 5.14 µM.
`COc1cc(O)c(C(=O)c2ccc(O)cc2)c(O[C@@H]2O[C@H](COC(C)=O)[C@@H](O)[C@H](O)[C@H]2O)c1` [MAHKOSIDE B]: the IC50 in assay [1], in assay [2], in assay [3] and in assay [4] was greater than 100 µM each time.
